Data on 28 compounds can be found in ChEMBL document CHEMBL1155945, “Discovery of 2-chloro-N-(4-methoxyphenyl)-N-methylquinazolin-4-amine (EP128265, MPI-0441138) as a potent inducer of apoptosis with high in vivo activity” (J Med Chem, 2008).

Usually EC50 stands for the concentration at which the effect is half-maximal. As usually defined, the IC50 is the point on the concentration scale where inhibition reaches its midpoint. One may read the GI50 as the concentration at which growth is held to half of that of the control. What is called inhibition in vivo is the percentage by which the read-out fell short of the control.

Calls of active or inactive are those of the source. The calls are words filed in the database; no cut-off is given here.

The test system of data set [1] is T47D. Nature of the data set: Induction of apoptosis in human T47D cells assessed as caspase 3 activation after 24 hrs. The class given is functional, cell-based. The essentials:
(§1)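 A live-cell, high-throughput caspase-3 activator assay was used, with fluorescent caspase-3 substrates in intact cells. EC50 values for caspase activation are the mean ± SEM of three or more experiments.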

Data set [2] concerns HCT-116. Nature of the data set: Induction of apoptosis in human HCT116 cells assessed as caspase 3 activation after 24 hrs. The class given is functional, cell-based. Conditions: HCT-116, 24 h. The essentials: as §1
The subject of data set [3] is P388. Briefly: Cytotoxicity against mouse P388 cells. The class given is functional, cell-based. The essentials:
(§2)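 Cytotoxicity IC50 was measured in parental P388 cells and in the P388/ADR line, which overexpresses the ABC transporter Pgp-1 (MDR-1). Values are the mean ± SEM of three experiments.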

The subject of data set [4] is P388. Nature of the data set: Cytotoxicity against adriamycin-resistant mouse P388 cells expressing p-glycoprotein. Format: functional, cell-based. The essentials:
as §2

A short description of data set [5]: Toxicity in human MX1 cells xenografted crl:Nu/Nu-nuBR mouse. Format: organism-based. The note with it: in vivo. The essentials:
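MX-1 human breast tumour xenograft in mice; dosed intravenously once weekly at several dose levels […]. Tolerability was judged by maximum body weight decrease, alongside tumour growth measurement.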

Data set [6] deals with PC-3. Nature of the data set: Antitumor activity in human PC3 cells xenografted crl:Nu/Nu-nuBR mouse assessed as tumor growth inhibition at 10 mg/kg, iv administered once weekly for 2 weeks. Format: functional, organism-based. The arrangement: dose 10 mg/kg. In general terms: A xenograft is tissue or cells of one species grown in another, often human tumour cells in immunodeficient mice.

A short description of data set [7]: Displacement of fluorescent labeled colchicine from tubulin at 50 uM.
Data set [8] deals with T47D. Briefly: Growth inhibition of human T47D cells after 48 hrs by CellTiter-Glo assay. The class given is functional. The essentials: (§3)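 Cells were exposed continuously to the compound for 48 h at 37 °C. CellTiter-Glo reagent was then added and the samples mixed by agitation. After 10-15 min at room temperature, luminescence was read. GI50 was taken as 50% inhibition of cell proliferation. Values are the mean ± SEM of three experiments.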
In general terms: In ATP-based viability assays light output follows the ATP content of the culture.

Data set [9] relates to MX1. Briefly: Antitumor activity in human MX1 cells xenografted crl:Nu/Nu-nuBR mouse assessed as tumor growth inhibition at 10 mg/kg, iv administered once weekly for 2 weeks. Format: functional. The note with it: MX1, 336 h.
The test system of data set [10] is Mus musculus. Nature of the data set: AUC in C57BL/6 mouse brain at 2.5 mg/kg, iv. The arrangement: dose 2.5 mg/kg, route intravenous. The note with it: in vivo. Format: ADME, organism-based.
The nature of data set [11]: Inhibition of tubulin polymerization.
For data set [12], the system named is Mus musculus. Nature of the data set: Toxicity in human MX1 cells xenografted crl:Nu/Nu-nuBR mouse assessed as decrease in body weight at 10 mg/kg, iv administered once weekly for 2 weeks. The class given is organism-based. Set-up: dose 10 mg/kg, route intravenous; scale not given: the % may be the effect or the level left. Conditions: in vivo, 336 h.
Data set [13] is described as follows: Therapeutic index, ratio of MTD for human MX1 cells xenografted crl:Nu/Nu-nuBR mouse to tumor growth inhibition in human MX1 cells xenografted crl:Nu/Nu-nuBR mouse. The note with it: in vivo.
In data set [14] the test system is Mus musculus. Nature of the data set: AUC in C57BL/6 mouse plasma at 2.5 mg/kg, iv. Format: ADME, organism-based. The arrangement: dose 2.5 mg/kg, route intravenous. The note with it: in vivo.
Data set [15] relates to HCT-116. Briefly: Growth inhibition of human HCT116 cells after 48 hrs by CellTiter-Glo assay. Format: functional. Conditions: HCT-116, 48 h. The essentials: as §3
The subject of data set [16] is MX1. Briefly: Antitumor activity in human MX1 cells xenografted crl:Nu/Nu-nuBR mouse assessed as tumor growth inhibition at 2.5 mg/kg, iv administered once a day for 5 days for 2 weeks. The class given is functional.

On to `COc1ccc(Nc2nc(Cl)nc3ccccc23)cc1`, for which the concentration giving a half-maximal response (EC50) in data set [1] and in data set [2] was greater than 10000 nM throughout.
Take `COc1ccc(Oc2ncnc3ccccc23)cc1`: the EC50 in data set [1] and in data set [2] was greater than 10000 nM each time.
Consider `COc1ccc(N(C)c2nc(Cl)nc3cc(Cl)ccc23)cc1`, for which the concentration giving a half-maximal response (EC50) was 300 nM in data set [1] and 350 nM in [2].
The matching figures for `CN(c1ccc([N+](=O)[O-])cc1)c1nc(Cl)nc2ccccc12`: 770 nM and 1400 nM.
Taken in the same sequence, the figures for `COc1ccc(CN(C)c2nc(Cl)nc3ccccc23)cc1` were 68 nM and 120 nM.
Taken in the same sequence, the figures for `CN(c1ccccc1)c1nc(Cl)nc2ccccc12` were 210 nM and 300 nM.
Turning to `CN(c1ccc(Oc2ccccc2)cc1)c1nc(Cl)nc2ccccc12`, the concentration giving a half-maximal response (EC50) in data set [1] and in data set [2] was greater than 10000 nM throughout.
Turning to `CCN(c1ccc(OC)cc1)c1nc(Cl)nc2ccccc12`, the EC50 was 39 nM in [1] and 49 nM in [2].
Taken in the same sequence, the figures for `COc1ccc(N(C)c2nc(Cl)nc3ccccc23)cc1OC` were 9 nM and 15 nM.
Regarding `CN(c1ccc(OC(F)(F)F)cc1)c1nc(Cl)nc2ccccc12`, the EC50 in data set [1] was 49 nM; in [2], 59 nM.
With `CC(=O)O[C@@]12CO[C@@H]1C[C@H](O)[C@@]1(C)C(=O)[C@H](O)C3=C(C)[C@@H](OC(=O)[C@H](O)[C@@H](NC(=O)OC(C)(C)C)c4ccccc4)C[C@@](O)([C@@H](OC(=O)c4ccccc4)[C@H]21)C3(C)C` [DOCETAXEL], the figures for the half-inhibitory concentration (IC50) in [3] and in [4] were 2 nM and 277 nM, respectively.
Regarding `COc1cccc(N(C)c2nc(Cl)nc3ccccc23)c1OC`, the EC50 was 680 nM in [1] and 1110 nM in [2].
With `COc1ccc(N(C)c2nc(Cl)nc3ccccc23)cc1`, the IC50 in data set [3] is 2.1 nM; in data set [4], 2.2 nM; in [11], less than 400 nM. The MTD in data set [5] turned out to be 25 mg/kg. The result in [6] and in data set [7] was Active. The GI50 in data set [8] was found to be 1 nM; in data set [15] it was 2 nM. Besides, in data set [9], the inhibition in vivo at 10 mg/kg is greater than 95%. Further, the results for the AUC in [10] and in [14] were 20563 ng/mL and 669 ng/mL, respectively. Also, the Activity in data set [12] is less than 10%. Moreover, the selectivity ratio in [13] was determined as 2.5. Further, the inhibition in vivo at 2.5 mg/kg in data set [16] was 90%.
Consider `COc1ccccc1N(C)c1nc(Cl)nc2ccccc12`, for which the EC50 in [1] is 4440 nM; in data set [2] it was greater than 10000 nM.
As to `CC[C@]1(O)C[C@@H]2CN(CCc3c([nH]c4ccccc34)[C@@](C(=O)OC)(c3cc4c(cc3OC)N(C)[C@H]3[C@@](O)(C(=O)OC)[C@H](OC(C)=O)[C@]5(CC)C=CCN6CC[C@]43[C@@H]65)C2)C1` [VINBLASTINE], the results for the IC50 in data set [3] and in [4] were 0.6 nM and 27 nM, respectively.
Consider `COc1ccc(N(C)c2nc(Cl)nc3ccccc23)cn1`, for which the EC50 in [1] amounted to 17 nM; in [2], 29 nM. The values for the GI50 in data set [8] and in data set [15] were 37 nM and 40 nM, respectively.
For the compound `Cc1ccc(N(C)c2nc(Cl)nc3ccccc23)cc1`, the EC50 came to 15 nM in data set [1] and 21 nM in data set [2].
`COc1ccc(N(C)c2nc(NC/C=C(\C)CCC=C(C)C)nc3ccccc23)cc1`: the GI50 in [8] was 850 nM; in data set [15], 350 nM.
Consider `COc1ccc(Nc2nc(Cl)nc3cc(OC)c(OC)cc23)cc1`, for which the EC50 in [1] and in data set [2] was greater than 10000 nM in each case.
With `COc1cccc(N(C)c2nc(Cl)nc3ccccc23)c1`, the EC50 is 25 nM in [1] and 31 nM in data set [2].
On to `COc1ccc(N(C)c2nc(Cl)nc3cc(OC)c(OC)cc23)cc1`, for which the EC50 in data set [1] was 590 nM; in data set [2], 970 nM.
The matching figures for `CN(c1ccc(O)cc1)c1nc(Cl)nc2ccccc12`: 85 nM and 120 nM.
Taken in the same sequence, the figures for `COc1ccc(N(C)c2nc(Cl)nc3ccc(Cl)cc23)cc1` were 10 nM and 13 nM.
The matching figures for `CCOc1ccc(N(C)c2nc(Cl)nc3ccccc23)cc1`: 5 nM and 5 nM.
Regarding `COc1ccc(N(C)c2ncnc3ccccc23)cc1`, the EC50 in data set [1] was determined as 6 nM; in data set [2], 8 nM.
Taken in the same sequence, the figures for `CN(c1ccc(Cl)cc1)c1nc(Cl)nc2ccccc12` were 68 nM and 72 nM.
On to `COc1cc2c(c(OC)c1OC)-c1ccc(OC)c(=O)cc1[C@@H](NC(C)=O)CC2` [COLCHICINE], for which, in data set [11], the IC50 came to 500 nM.
`CN(c1ccc2c(c1)OCO2)c1nc(Cl)nc2ccccc12`: the concentration for a half-maximal effect (EC50) was 31 nM in [1] and 65 nM in [2].
